Reference: ChEMBL document CHEMBL4725411, “A Phosphoramidate Strategy Enables Membrane Permeability of a Non-nucleotide Inhibitor of the Prolyl Isomerase Pin1” (ACS Med Chem Lett, 2020)
Calls of active or inactive are those of the source. The calls are words filed in the database; no cut-off is given here.

What was measured:
[1] = molecular target: Peptidyl-prolyl cis-trans isomerase NIMA-interacting 1 (Homo sapiens, UniProt Q13526); assay: Displacement of FITC-WFYpSPFLE from human Pin1 (45-163) catalytic domain by fluorescence polarization assay
Peptidyl-prolyl cis-trans isomerase NIMA-interacting 1, sequence (Q13526 whole entry, the tested form may be a part): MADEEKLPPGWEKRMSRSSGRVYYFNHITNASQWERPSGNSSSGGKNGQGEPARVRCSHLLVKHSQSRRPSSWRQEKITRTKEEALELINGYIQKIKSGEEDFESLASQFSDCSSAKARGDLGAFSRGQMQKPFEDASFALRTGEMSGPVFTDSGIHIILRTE

PC-3 [2] = assay: Inhibition of colony formation in human PC-3 cells; type: functional, cell-based
Procedure, shortened: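 PC3 cells treated at low density, colony formation scored. Mean of triplicate experiments, error as SD.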

[3] = Octanol/water partition coefficient, logP of compound; type: physicochemical
[4] = Prodrug conversion in human K562 cells assessed as cytosolic enzyme product of 1-R-phosphate after 5 hrs by UPLC-MS analysis; type: ADME, cell-based; conditions: k562, 5 h
Procedure, shortened: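 K562 cells exposed 5 h in serum-free medium, then washed extensively, centrifuged and extracted with ethyl acetate. Products quantified by UPLC-MS. DMSO solvent control subtracted as background. Average of duplicates with full range.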

[5] = Prodrug conversion in cell free extract; type: ADME
Procedure, shortened: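 Cell-free control run in medium without cells, then ethyl acetate extraction and UPLC-MS for the intermediate and the free phosphate.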

[6] = Prodrug release in human K562 cells assessed as 1R-phosphate binding to Pin1 at 25 uM after 5 hrs by Western blot based cellular thermal shift assay; type: ADME, cell-based; conditions: k562, 5 h
Procedure, shortened: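 K562 cells exposed to prodrug at 25 μM or 0.25% DMSO for 5 h, then heated across 38–60 °C and lysed. Soluble Pin1 measured by Western blot. Three independent experiments, error as SEM.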

[7] = Prodrug conversion in human MDA-MB-231 cells assessed as increase in Pin1 level mesured longer than 24 hrs; type: ADME, cell-based; conditions: mda-mb-231, 24 h
Procedure, shortened: (§1)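 MDA-MB-231 cells treated over a dose series for 72 h (longer than 24 h), with or without the Hint1 inhibitor TrpGc at 100 μM. Pin1 abundance at normal temperature used as the read-out.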

[8] = Prodrug conversion in human MDA-MB-231 cells assessed as increase in Pin1 level at 5 uM in presence of 100 uM TrpGc Hint1 inhibitor; type: ADME, cell-based; conditions: mda-mb-231, 5 µM; procedure, shortened: as §1
[9] = Prodrug release in human MDA-MB-231 cells assessed as 1R-phosphate binding to Pin1 at 25 uM at fixed temperature 48 degC by Western blot based assay; type: ADME, cell-based; conditions: mda-mb-231, 25 µM
Procedure, shortened: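 MDA-MB-231 cells dosed at 25 μM or with 0.25% DMSO for 5 h, heated at a fixed 48 °C and lysed. Soluble Pin1 measured by Western blot in biological quadruplicates.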

PC-3 [10] = assay: Antiproliferative activity in human PC-3 cells after 72 hrs by ATP-Glo assay; type: functional, cell-based
Procedure, shortened: (§2)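 PC3 cells grown to higher confluence, compound exposure 72 h. Proliferation read by ATP-Glo luminescence or by MTT.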

PC-3 [11] = assay: Antiproliferative activity in human PC-3 cells after 72 hrs by MTT assay; type: functional, cell-based; procedure, shortened: as §2

IC50 [1] | logP [3] | Drug metabolism [4] | Drug metabolism [5] | Drug metabolism [6] | Drug metabolism [7] | Drug metabolism [8] | Drug metabolism [9] | Structure (SMILES) | inhibition (PC-3 [2]) | Activity (PC-3 [10]) | Activity (PC-3 [11])
> 10 µM |  |  |  |  |  |  |  | CCOC(=O)CNP(=O)(OC[C@H](Cc1ccccc1)NC(=O)c1cc2ccccc2s1)Oc1ccccc1 (some centres undefined) | inactive |  | 
 | < -4.6 |  |  |  |  |  |  | O=C(N[C@@H](COP(=O)(O)O)Cc1ccccc1)c1cc2ccccc2s1 |  |  | 
> 10 µM | 0.27 | Metabolite_Detected | Metabolite_Notdetected | Metabolite_Detected | Metabolite_Detected | Metabolite_Notdetected | Metabolite_Detected | CCOC(=O)CNP(=O)(OC[C@@H](Cc1ccccc1)NC(=O)c1cc2ccccc2s1)Oc1ccccc1 (some centres undefined) | Active | inactive | inactive
